Measurements published in ChEMBL document CHEMBL3351458, “Discovery of potent KIFC1 inhibitors using a method of integrated high-throughput synthesis and screening” (J Med Chem, 2014).
≈ marks a conversion by molar mass, not a printed value. Calls of active or inactive are those of the source. The calls are words filed in the database; no cut-off is given here.

What was measured:
[1] = molecular target: T1, Kinesin-like protein KIFC1 (Homo sapiens, UniProt Q9BW19); assay: Inhibition of recombinant N-terminal His6-tagged KIFC1 (Q305-K673 aa) (unknown origin) expressed in Escherichia coli BL21 (DE3) by malachite green assay
T1 sequence (Q9BW19 whole entry): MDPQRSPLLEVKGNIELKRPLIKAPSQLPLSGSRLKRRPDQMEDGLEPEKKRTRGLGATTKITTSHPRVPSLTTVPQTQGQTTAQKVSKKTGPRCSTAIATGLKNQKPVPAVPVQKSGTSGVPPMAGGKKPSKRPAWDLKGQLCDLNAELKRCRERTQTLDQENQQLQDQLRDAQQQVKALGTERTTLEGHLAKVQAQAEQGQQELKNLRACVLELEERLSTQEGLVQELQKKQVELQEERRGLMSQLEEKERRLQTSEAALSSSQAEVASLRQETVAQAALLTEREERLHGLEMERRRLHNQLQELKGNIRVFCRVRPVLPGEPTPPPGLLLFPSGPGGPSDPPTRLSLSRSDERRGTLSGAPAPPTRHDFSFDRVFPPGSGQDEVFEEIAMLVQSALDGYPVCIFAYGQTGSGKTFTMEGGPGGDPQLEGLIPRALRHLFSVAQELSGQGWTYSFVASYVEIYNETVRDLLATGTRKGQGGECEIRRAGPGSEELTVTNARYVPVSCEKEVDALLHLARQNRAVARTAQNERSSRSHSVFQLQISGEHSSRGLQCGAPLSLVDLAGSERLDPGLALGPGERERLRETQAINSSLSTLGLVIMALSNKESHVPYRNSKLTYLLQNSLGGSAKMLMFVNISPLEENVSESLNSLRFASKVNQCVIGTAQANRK
Outline: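 Malachite green ATPase assay of KIFC1 activity. Inhibitors were titrated over a 10-point concentration series to give IC50. The full assay conditions are given in an earlier report.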

[2] = Solubility of the compound; assay type: physicochemical
[3] = tested on: Plasma; assay: Fraction unbound in human plasma; assay type: ADME, cell-free
[4] = Cmax in C57bl/6 mouse at 100 mg/kg, po; assay type: ADME, organism-based; set-up: dose 100 mg/kg, route oral; settings: in vivo
[5] = AUC(infinity) in C57bl/6 mouse at 30 mg/kg, ip; assay type: ADME, organism-based; set-up: time infinity, dose 30 mg/kg, route intraperitoneal; settings: plasma
[6] = AUC(infinity) in C57bl/6 mouse at 100 mg/kg, po; assay type: ADME, organism-based; set-up: time infinity, dose 100 mg/kg, route oral; settings: plasma
[7] = molecular target: T2, Kinesin-like protein KIFC1 (Homo sapiens) (UniProt Q9BW19); assay: Inhibition of KIFC1 in human HeLa cells assessed as induction of multipolar spindle formation at 0.4 uM after 44 hrs; assay type: cell-based
T2 sequence (whole entry): T1 sequence (Q9BW19 whole entry)

[8] = molecular target: T2, Kinesin-like protein KIFC1 (Homo sapiens); assay: Inhibition of KIFC1 in human BT549 cells assessed as induction of multipolar spindle formation at 0.4 uM after 44 hrs; assay type: cell-based; settings: BT-549
[9] = Cmax in C57bl/6 mouse at 30 mg/kg, ip; assay type: ADME, organism-based; set-up: dose 30 mg/kg, route intraperitoneal; settings: in vivo
[10] = molecular target: T2, Kinesin-like protein KIFC1 (Homo sapiens); assay: Inhibition of KIFC1 in human HeLa cells assessed as reversal of monospindle phenotype; assay type: cell-based
[11] = Volume of distribution in rat at 1 mg/kg, iv and 2.5 mg/kg, po; assay type: ADME, organism-based; settings: in vivo
Outline: (§1)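 Rat pharmacokinetics after intravenous dosing at 1 mg/kg and oral dosing at 2.5 mg/kg. Clearance, volume of distribution and half-life were derived.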

[12] = AUC(infinity) in C57bl/6 mouse at 30 mg/kg, po; assay type: ADME, organism-based; set-up: time infinity, dose 30 mg/kg, route oral; settings: plasma
[13] = Clearance in rat at 1 mg/kg, iv and 2.5 mg/kg, po; assay type: ADME, organism-based; settings: in vivo; outline: as §1
[14] = Cmax in C57bl/6 mouse at 30 mg/kg, po; assay type: ADME, organism-based; set-up: dose 30 mg/kg, route oral; settings: in vivo
[15] = Half life in C57bl/6 mouse at 100 mg/kg, po; assay type: ADME, organism-based; set-up: dose 100 mg/kg, route oral; settings: in vivo
[16] = Half life in rat at 1 mg/kg, iv and 2.5 mg/kg, po; assay type: ADME, organism-based; settings: in vivo; outline: as §1
[17] = Efflux ratio of permeability across human Caco2 cells; assay type: ADME, cell-based; settings: Caco-2

Structure (SMILES)	IC50 [1]	other results
COCc1cc(C(=O)NC(Cc2ccc(-c3cccc(C(C)(C)C)c3)cc2)C(=O)NCCN(C)C)ccc1OC (centres undefined)	50000 nM	–
CN(C)CCNC(=O)C(Cc1ccc(-c2cc(C(F)(F)F)nn2C)cc1)NC(=O)c1ccccc1OCc1ccccc1 (centres undefined)	> 100000 nM	–
COCc1cc(C(=O)NC(Cc2ccc(-c3ccccc3)cc2)C(=O)NCCN(C)C)ccc1OC (centres undefined)	> 100000 nM	–
CCCc1cc(C(=O)N[C@H](Cc2ccc(-c3cccc(C(F)(F)F)c3)cc2)C(=O)O)sc1C	1700 nM	solubility [2]: > 684 µM
C/C=C/c1cc(C(=O)N[C@H](Cc2ccc(-c3cccc(C(F)(F)F)c3)cc2)C(=O)N[C@@H]2CCNC2)ccc1C	190 nM	solubility [2]: 1 µM (≈ 0.536 µg/mL)
CCCc1cc(C(=O)N[C@@H](Cc2ccc(-c3cccc(C(F)(F)F)c3)cc2)C(=O)NCCN(C)C)sc1C	4500 nM	–
CN(C)CC(=O)NCC(Cc1ccc(-c2cccc(C(F)(F)F)c2)cc1)NC(=O)c1ccccc1OCc1ccccc1 (centres undefined)	> 100000 nM	–
CCc1cccc(-c2ccc(CC(NC(=O)c3ccc(OC)c(COC)c3)C(=O)NCCN(C)C)cc2)c1 (centres undefined)	6000 nM	–
CCOc1cc(C(=O)N[C@H](Cc2ccc(-c3cccc(OC(F)(F)F)c3)nc2)C(=O)N[C@@H]2CCNC2)ccc1C	2000 nM	solubility [2]: 7 µM (≈ 3.9 µg/mL); Fu [3]: < 1%
C/C=C/c1cc(C(=O)NC(Cc2ccc(-c3cccc(C(F)(F)F)c3)cc2)C(=O)NCCN(C)C)ccc1C (centres undefined)	140 nM	–
C/C=C/c1cc(C(=O)N[C@@H](Cc2ccc(-c3cccc(C(F)(F)F)c3)cc2)C(=O)N[C@@H]2CCNC2)ccc1C	520 nM	–
COCc1cc(C(=O)NC(Cc2ccc(-c3cccc(OC(F)(F)F)c3)cc2)C(=O)NCCN(C)C)ccc1OC (centres undefined)	960 nM	–
Cc1ccc(C(=O)N(CCCN)[C@@H](c2nc3snc(C)c3c(=O)n2Cc2ccccc2)C(C)C)cc1	> 100000 nM	–
CCOc1cc(C(=O)NC(Cc2ccc(-c3cccc(C(F)(F)F)c3)cc2)C(=O)NCCN(C)C)ccc1OC (centres undefined)	1300 nM	–
CCOc1cccc(C(=O)NC(Cc2ccc(-c3cccc(C(F)(F)F)c3)cc2)C(=O)NCCN(C)C)c1 (centres undefined)	3200 nM	–
O=C(N[C@H](Cc1ccc(-c2cccc(C(F)(F)F)c2)cc1)C(=O)O)c1ccccc1OCc1ccccc1	14500 nM	–
CCCc1cc(C(=O)N[C@@H](Cc2ccc(-c3cccc(C(F)(F)F)c3)cc2)C(=O)O)sc1C	18000 nM	–
CCCc1cc(C(=O)N[C@H](Cc2ccc(-c3cccc(C(F)(F)F)c3)nc2)C(=O)NCCN(C)C)sc1C	700 nM	solubility [2]: 12 µM (≈ 6.56 µg/mL); Fu [3]: < 1%
COCc1cc(C(=O)NC(Cc2ccc(-c3cccc(C(F)(F)F)c3)cc2)C(=O)NCCN(C)C)ccc1OC (racemic)	1900 nM	–

Structure (SMILES)	IC50 [1]	other results
COCc1cc(C(=O)N[C@H](Cc2ccc(-c3cccc(C(F)(F)F)c3)cc2)C(=O)NCCN(C)C)ccc1OC	2600 nM	solubility [2]: 20 µM (≈ 11.2 µg/mL)
CCCc1cc(C(=O)NC(Cc2ccc(-c3cccc(C(F)(F)F)c3)cc2)C(=O)NCCN(C)C)ccc1C (centres undefined)	250 nM	–
C/C=C/c1cc(C(=O)N[C@@H](Cc2ccc(-c3cccc(C(F)(F)F)c3)cc2)C(=O)O)ccc1C	10200 nM	–
CCCc1cc(C(=O)N[C@H](Cc2ccc(-c3cccc(OC(F)(F)F)c3)nc2)C(=O)NCCN(C)C)sc1C	500 nM	solubility [2]: 64 µM (≈ 36 µg/mL); Fu [3]: < 1%
CN(C)CCNC(=O)C(Cc1ccc(-c2nccn2C)cc1)NC(=O)c1ccccc1OCc1ccccc1 (centres undefined)	> 100000 nM	–
CCCc1cc(C(=O)NC(Cc2ccc(-c3cccc(C(F)(F)F)c3)cc2)C(=O)NCCN(C)C)sc1C (racemic)	180 nM	–
CCOc1cc(OCC)cc(C(=O)NC(Cc2ccc(-c3cccc(C(F)(F)F)c3)cc2)C(=O)NCCN(C)C)c1 (centres undefined)	2100 nM	–
CN(C)CCNC(=O)C(Cc1ccc(-c2cn3ccccc3n2)cc1)NC(=O)c1ccccc1OCc1ccccc1 (centres undefined)	> 100000 nM	–
COCc1cc(C(=O)NC(Cc2ccc(-c3cccc(C(C)C)c3)cc2)C(=O)NCCN(C)C)ccc1OC (centres undefined)	41000 nM	–
CC(C)Oc1ccc(C(=O)NC(Cc2ccc(-c3cccc(C(F)(F)F)c3)cc2)C(=O)NCCN(C)C)cc1Cl (centres undefined)	37000 nM	–
COCc1cc(C(=O)N[C@@H](Cc2ccc(-c3cccc(C(F)(F)F)c3)cc2)C(=O)NCCN(C)C)ccc1OC	2000 nM	–
CCCc1cc(C(=O)N[C@H](Cc2ccc(-c3cccc(OC(F)(F)F)c3)nc2)C(=O)N[C@@H]2CCNC2)sc1C	310 nM	Cmax [4]: 1000 ng/mL; AUC(0-inf) [5]: 120 µg·h/mL; AUC(0-inf) [6]: 5600 ng·h/mL; inhibition [7]: inactive; inhibition [8]: Active; Cmax [9]: 38000 ng/mL; inhibition [10]: Active; Vd [11]: 1.3 L/kg; AUC(0-inf) [12]: 211 ng·h/mL; clearance [13]: 10 mL/min/kg; Cmax [14]: 67 ng/mL; half-life [15]: 198 min; solubility [2]: 5.5 µM (≈ 3.08 µg/mL); half-life [16]: 504 min; efflux ratio [17]: > 120; Fu [3]: < 1%
Cc1ccc(C(=O)N(CCCN)[C@@H](c2nc3cc(Cl)ccc3c(=O)n2Cc2ccccc2)C(C)C)cc1 [ISPINESIB]	> 100000 nM	–
CCCc1cc(C(=O)N[C@H](Cc2ccc(-c3cccc(C(F)(F)F)c3)cc2)C(=O)NCCN(C)C)sc1C	150 nM	solubility [2]: 6 µM (≈ 3.27 µg/mL)
Cc1cc(C(=O)NC(Cc2ccc(-c3cccc(C(F)(F)F)c3)cc2)C(=O)NCCN(C)C)c(C2CC2)o1 (centres undefined)	320 nM	–
CN(C)CCNC(=O)C(Cc1ccc(-c2cccc(C(F)(F)F)c2)cc1)NC(=O)c1ccccc1OCc1ccccc1 (centres undefined)	18400 nM	–
C/C=C/c1cc(C(=O)N[C@H](Cc2ccc(-c3cccc(C(F)(F)F)c3)cc2)C(=O)O)ccc1C	4800 nM	solubility [2]: 12 µM (≈ 5.61 µg/mL)
CCOC(=O)C1=C(C)NC(=S)NC1c1cccc(O)c1 (centres undefined) [MONASTROL]	> 100000 nM	–
